Only some compounds are listed: those with a hit (about 2.3% of all), similar ones and a draw of the others.
CRFBP-R2 agonist: agonists of CRF-BP/CRF-R2 complex, primary screen, cell-based, HEK293, calcium dye fluorescence, uHTS | CRF-binding protein / CRF receptor 2 complex (human) | calcium dye fluorescence (FLIPR); percent of saturating CRF peptide response | activation, % at 13.2 µM | 0.46% of 350,000 active;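 active means activation of at least 50%, plus an integration ratio under a set limit after plate pattern correction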
HNF4A DNA FP: change in binding of human HNF4A to DNA, primary screen, biochemical, fluorescence polarization, FITC-DNA; Hepatocyte nuclear factor 4-alpha (Homo sapiens), P41235; 1 h; activity change, % at 10 µM; 0.3% of 360,000 active; AID 1224865, 2016; in the data active means activity change above about 30%, passing the limit was not always enough
Target sequence (P41235 whole entry, looked up): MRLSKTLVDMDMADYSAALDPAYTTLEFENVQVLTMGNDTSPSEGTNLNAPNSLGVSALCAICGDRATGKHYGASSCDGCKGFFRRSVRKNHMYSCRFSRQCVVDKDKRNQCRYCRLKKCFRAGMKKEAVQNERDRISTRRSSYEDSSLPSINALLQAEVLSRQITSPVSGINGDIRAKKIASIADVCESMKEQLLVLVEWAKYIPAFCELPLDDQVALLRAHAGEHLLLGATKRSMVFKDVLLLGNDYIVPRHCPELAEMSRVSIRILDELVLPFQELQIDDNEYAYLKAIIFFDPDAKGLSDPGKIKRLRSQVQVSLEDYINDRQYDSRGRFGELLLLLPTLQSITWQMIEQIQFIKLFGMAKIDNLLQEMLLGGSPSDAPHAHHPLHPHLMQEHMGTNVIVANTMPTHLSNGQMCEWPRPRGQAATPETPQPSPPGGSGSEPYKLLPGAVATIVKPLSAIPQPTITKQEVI
TPT1 inhibitor: Candida albicans TPT1 enzyme inhibitors, primary screen, biochemical, fluorescence polarization; AID 1962, 2009; recombinant caTPT1, FP RNA substrate dephosphorylation; inhibition, % at 5 µM; tRNA 2'-phosphotransferase TPT1 (Candida albicans SC5314); 0.81% of 300,000 active;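 active means inhibition above the mean of all tested compounds plus 3 SD, set per screening campaign, cut at about 24% in these data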
CRFBP-R2 block: antagonists of CRF-BP/CRF-R2 complex, primary screen, cell-based, HEK293, calcium dye fluorescence, uHTS. CRF-induced calcium fluorescence. inhibition, % at 11.8 µM. 0.59% of 350,000 active. AID 588475, 2011;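 active means inhibition of the ligand-induced calcium signal above about 50% at the single tested concentration, limit read from the data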
CSN inh: inhibitors of CSN-mediated cullin deneddylation, primary screen, biochemical, fluorescence polarization, uHTS; COP9 signalosome complex subunit 5 (Homo sapiens), Q92905; Purified CSN, SCF-Nedd8-OG deneddylation; inhibition, % at 12.5 µM; 0.38% of 360,000 active;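 active means pattern-corrected inhibition above about 35%, with an unprinted fluorescence ratio check between 0.5 and 1.5, limit read from the data, passing the limit was not always enough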
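Detection – fluorescence polarization · System – HEK293T-derived human Csn5 enzyme · Controls – substrate-only high control, full reaction low control · Timing – 90 min, room temperature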
Rpn11 block: Rpn11 (PSMD14) deubiquitinase inhibitors, primary screen, biochemical, fluorescence polarization, uHTS; human 26S proteasome, Ub4-pepOG fluorescence polarization; 20S core pre-blocked with epoxomicin; calls only at 20 µM; 0.59% of 360,000 active; AID 588493, 2011;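 active means inhibition at 20 µM, scaled to each plate's controls, above about 33%, limit read from the data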
caTPT1 confirm: Candida albicans TPT1 inhibitors, confirmation, biochemical, fluorescence polarization, triplicate; shares compounds with TPT1 inhibitor; recombinant caTPT1, RNase T1 coupled; 74% of 2,400 active; inhibition, % at 5 µM;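 active means inhibition above the primary screen limit, the mean inhibition of all tested compounds plus 3 SD, cut at about 25% in these data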
RNase T1 inh: RNase T1 inhibitors, counter-screen for TPT1 inhibitor project, biochemical, fluorescence polarization; shares compounds with TPT1 inhibitor; RNase T1 cleavage, 1536-well; inhibition, % at 5 µM; 83% of 2,400 active; AID 2153, 2009;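 active means inhibition above the solvent-only control well mean plus 3 SD, limit set per screening run, cut at about 23% in these data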;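 further: inhibitors block cleavage so intact labeled substrate keeps polarization high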
Target sequence (P00651 whole entry, looked up): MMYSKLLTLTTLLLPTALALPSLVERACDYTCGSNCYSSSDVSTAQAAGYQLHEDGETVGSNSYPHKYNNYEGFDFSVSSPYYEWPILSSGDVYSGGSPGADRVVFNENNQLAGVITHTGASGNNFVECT
Numbers stand for hits; . = inactive; / = not tested or not shown; + = active, no number.

SMILES | CRFBP-R2 agonist | HNF4A DNA FP | TPT1 inhibitor | CRFBP-R2 block | CSN inh | Rpn11 block | caTPT1 confirm | RNase T1 inh
N#C/C(=C\c1ccc(O)c(O)c1)C(=O)Nc1cccc2ncccc12 | . | . | 24 | . | . | . | . | 27
Nc1c(C(=O)Nc2nc3ccccc3s2)sc2nc(-c3cccs3)ccc12 | . | . | 30 | . | . | . | 27 | 38
CCOC(=O)CCSc1nc(C(C)(C)C)cc(C(F)(F)F)c1C#N | . | . | . | . | . | . | / | /
CCN(CC)c1ccc2cc(-c3nnc(-c4ccccc4)o3)c(=O)oc2c1 | 191.7 | . | 117.1 | . | . | . | 122.2 | 114.9
COC(=O)Cn1c(CN2CCN(c3ccc(F)cc3)CC2)nc2c1c(=O)n(C)c(=O)n2C | . | . | 89.8 | . | . | . | . | .
CCOC(=O)C(C)Sc1nc(-c2ccco2)cc(C(F)(F)F)c1C#N (stereo unspecified) | . | . | 25.9 | . | . | . | . | .
CCOc1ccc(CCNc2cc(C)nc3ncnn23)cc1OCC | . | . | . | . | . | . | / | /
CC(C)Cc1cc(C(=O)N2CCCC(C(=O)c3cc(F)ccc3F)C2)n(C)n1 (stereo unspecified) | . | . | . | . | . | . | / | /
CC(C)(C)C(=O)Nc1sc2c(c1C#N)CCN(Cc1ccccc1)C2 | 162 | . | 39 | . | . | . | 62 | 67
CCC(C(=O)NCc1ccco1)n1nc(-c2ccc(OC)cc2)ccc1=O (stereo unspecified) | . | . | . | . | . | . | / | /
COc1cc(C)c(CN2CCSCC2)cc1C | . | . | . | . | . | . | / | /
Oc1ccc(Cl)c2cccnc12 | . | . | / | . | . | . | / | /
COc1cc(CC(=O)Nc2sccc2C(N)=O)cc(OC)c1OC | . | 33.8 | 76.0 | . | . | / | . | 24.5
COC(=O)[C@@H]1C[C@H]2CC[C@H](O)C[C@H]2N1Cc1ccccc1OC(=O)c1cccs1 | . | . | . | . | . | . | / | /
CCCCC(=O)Nc1ccc(C(=O)NNC(=S)NC(=O)c2ccco2)cc1 | . | . | . | . | . | . | / | /
O=C(O)c1ccccc1SCC(=O)N1CCc2ccccc21 | . | . | 139.2 | . | . | . | . | .
COc1cc(C2C(C#N)=C(N)N(c3ccc(F)cc3)C3=C2S(=O)(=O)CC3)ccc1O (stereo unspecified) | . | . | 31.8 | . | . | . | . | 26.2
NC(=O)c1c(NC(=O)C2c3ccccc3Oc3ccccc32)sc2c1CCCCC2 | . | . | 27 | . | . | . | . | 22
COc1ccccc1C/C(N)=N/OC(=O)c1ccc2c(c1)OCO2 | . | . | . | . | . | . | / | /
C/C(=N/Nc1nc(-c2ccccc2F)nc2ccccc12)c1ccccc1O | . | . | 32 | . | . | . | 36 | 51
O=C(CC1C(=O)NCCN1C(=O)Nc1ccccc1)Nc1cccc(Cl)c1 (stereo unspecified) | . | . | . | . | . | . | / | /
CCOC(=O)c1sc2nc(N3CCOCC3)c3c(c2c1N)CCCC3 | . | . | . | . | . | . | / | /
O=c1oc2ccccc2nc1/C=C(O)/C=C\c1ccccc1 | . | . | 27 | . | . | . | . | 28
CCCCNc1cc(NC(C)=O)cc2cc(OC)c(OC)cc12 | . | . | 70 | . | . | / | 61 | 73
CC1=[N+](C)N(c2ccccc2)C(=O)C1N=Cc1c(Cl)cccc1Cl (stereo unspecified) | . | . | 133 | . | . | . | . | .
SMILES | CRFBP-R2 agonist | HNF4A DNA FP | TPT1 inhibitor | CRFBP-R2 block | CSN inh | Rpn11 block | caTPT1 confirm | RNase T1 inh
Oc1cccc2ccc(/C=C/c3cccs3)nc12 | . | . | . | . | . | . | / | /
COc1cccc(/C=C2/SC(=S)N(CCCC(=O)Nc3ccc(O)cc3)C2=O)c1 | . | . | . | . | . | . | / | /
Nc1c(C(=O)c2ccccc2)sc2nsc(SCCN3CCCC3)c12 | 102 | 38 | 48 | . | . | / | 47 | 56
O=C(Cc1cccc(NC(=O)C2CCCN(C(=O)C3CC3)C2)c1)Nc1cccc(C(=O)N2CCCCC2)c1 (stereo unspecified) | . | . | / | . | . | . | / | /
Cc1cc(C)c(S(=O)(=O)N2CCN(C(=O)C(C)Cn3cncn3)CC2)c(C)c1 (stereo unspecified) | . | . | . | . | . | . | / | /
CCOC(=O)c1c(/N=C/C2=C(O)CCCC2=O)sc(C)c1C | . | . | . | . | . | . | / | /
CN(C)/N=C/C=C1\CC/C(=C\c2ccc(Br)cc2)C1=O | . | . | 77.3 | . | . | . | 55.4 | 65.7
CCN(CC)c1ccc2cc(-c3nc4ccccc4n3C)c(=O)oc2c1 | 247.7 | . | 80.8 | . | . | . | 80.6 | 84.8
CCOC(=O)C1=C(C)N=C2SCCC(=O)N2C1c1ccc(C(=O)OC)cc1 (stereo unspecified) | . | . | . | . | . | . | / | /
CN(C)c1ccc(/C=C2\CCCCC2=O)cc1 | . | . | . | . | . | . | / | /
CC(C)OP(=O)(OC(C)C)C1(O)C(=O)Nc2ccc(Br)cc21 (stereo unspecified) | . | . | . | . | . | . | / | /
CCCCN1C(=O)C2Cc3c([nH]c4ccccc34)CN2C1=S (stereo unspecified) | . | . | 25.1 | . | . | . | . | 38.5
Nc1ccc2ccccc2c1[N+](=O)[O-] | . | . | / | . | . | . | / | /
